# This is a sample that favours compounds with a hit; in the whole collection about 3.7% have one here.
# Yeast growth inh: growth inhibitors of yeast BB579 in restrictive medium, primary screen, yeast lifespan-shortening project, S. cerevisiae. AID 804, 2007. 0.51% of 140,000 active. inhibition, % at 10 µM. OD615, 48 h;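 active = inhibition above a set limit, 3 SD over the mean compound inhibition, cut at about 44% in these data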
#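 Assay system: S. cerevisiae DeaD strain BB579 yeast. Medium: CSMM-D restrictive synthetic medium containing dextrose (glucose). Times: 4 h cell preincubation, 48 h compound exposure, 30 °C humidified. Signal: OD615 turbidity measurement. Benchmarks: positive control amphotericin B 10 µg/mL.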
# INS promoter inh: inhibitors of insulin promoter-driven GFP, primary screen, imaging, TRM-6 cells, eGFP reporter, cell count; reporter expression induced with tamoxifen; inhibition, % at 2 µM; 0.9% of 130,000 active;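 active = inhibition above the mean plus 3 SD, with well images judged a real hit on visual review, cut at about 60% in these data, passing the limit was not always enough; inconclusive = inhibition over the cutoff but images rejected on review; inactive = inhibition not above the cutoff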
# Efa HMGR inh: inhibitors of E. faecalis class II HMGR, primary screen, biochemical, Enterococcus faecalis | HMG-CoA reductase (Enterococcus faecalis, mvaE) | purified E. faecalis HMGR, NADPH absorbance 340 nm kinetic | inhibition, % at 10 µM | 0.41% of 190,000 active | AID 1066, 2008;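 active = inhibition above a set limit, the median over all tested compounds plus 3 SD, cut at about 9.5% in these data; inconclusive = no clear call, values can overlap the other calls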;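 note: enzyme runs in reverse so mevalonate oxidation gives rising NADPH absorbance; 0% = complete reaction with DMSO and 100% = background rate lacking mevalonate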
# Yeast life ext: compounds extending yeast replicative lifespan, primary screen, S. cerevisiae, OD615; S. cerevisiae growth with nicotinamide; deaD strain in restrictive glucose medium; inhibition of the nicotinamide effect, % at 10 µM; 0.68% of 130,000 active; AID 775, 2007;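 active = inhibition above a set limit, placed 3 SD over the median of all compounds, cut at about 26% in these data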;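 note: 0% = nicotinamide-treated wells and 100% = cells grown without nicotinamide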
#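 assay system = DeaD-strain S. cerevisiae | buffer or medium = restrictive glucose medium | reagent = 1.5 mM nicotinamide | compound = 10 µM single point, 0.25% DMSO | incubation = 48 h compound exposure at 30 °C, humidified | signal = OD615 measurement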
# RAM inhibit: inhibitors of the yeast RAM network, primary screen, dse1pr::URA3 reporter, 5-FOA selection; S. cerevisiae dse1pr::URA3 reporter, 5-FOA growth OD615, 2 d; analog-sensitive cbk1-as2 kinase mutant strain; inhibition, % at 50 µM; 1.8% of 190,000 active; AID 868, 2007;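 active = inhibition above a set limit, 3 SD over mean compound inhibition, cut at about 8.4% in these data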;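 note: 0% = DMSO-only wells with no growth and 100% = 10 µM 1-NA-PP1 full growth; inhibition rescues growth on 5-FOA so higher OD means more RAM inhibition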
# Active calls of the source: *; ? = inconclusive; nt = not tested or not shown; + = active, no number.
SMILES,Yeast growth inh,INS promoter inh,Efa HMGR inh,Yeast life ext,RAM inhibit
CNC(=O)COC(=O)c1cc(=O)[nH]c2ccccc12,7.9,25.6,1.5,53.9*,-0.1
CCC(c1nc2ccccc2c(=O)n1CCN1CCOCC1)N1C(=O)c2ccccc2C1=O (stereo not given),-18.1,65.5*,2.0,-8.5,1.2
COc1ccc(NC(=O)C2CCCN2C(=O)OC(C)(C)C)cc1 (stereo not given),nt,nt,1.0,nt,0.4
CNc1c([N+](=O)[O-])cnn1-c1cccc(Cl)n1,nt,2.9,-13.0,nt,0.4
O=C(CCl)N1c2ccccc2OCC1c1ccccc1 (stereo not given),-48.6,nt,-5.3,47.2*,0.5
O=C1OC2(CCCCC2)OC(=O)C1=CNc1nc2ccccc2s1,-42.4,-25.0,0.7,69.5*,0.9
COC(=O)CC(c1ccc(OC)c(OC)c1)c1ccc(OC)c(OC)c1,nt,nt,-3.6,nt,2.0
COc1ccccc1NC(=S)N(Cc1ccco1)Cc1cc2cc(C)ccc2[nH]c1=O,4.5,20.7,-7.2,0.1,2.2
COCC(C)NC(=O)/C(=C/c1ccccc1)c1ccccc1 (stereo not given),nt,nt,2.2,nt,1.7
Cc1cc(N2CCOCC2)n2nc(-c3cccc(F)c3)cc2n1,-7.8,-25.0,-5.1,-8.8,-0.7
COc1cccc(N(C(=O)Cn2nnc(-c3ccc(C)cc3)n2)C(C(=O)NC(C)(C)C)c2c[nH]c3ccccc23)c1 (stereo not given),-96.1,-30.0,-0.1,45.2*,5.0
O=C(NCc1cccs1)C12CC3CC(CC(C3)C1)C2,nt,81.8*,2.6,nt,0.7
CC(C)CC(=O)Nc1cccc(-c2csc(-c3ccccc3)n2)c1,-56.0,-18.5,-2.6,-13.7,10.5*
COc1ccc(-c2c(C#N)c(C)nc3c2C(=O)c2ccccc2-3)cc1,-49.6,89.5*,2.1,-9.3,3.9
C/C(CCc1oc2ccc(Cl)cc2c1-c1ccc(C)o1)=N\O,-27.6,?,-4.2,nt,9.4*
Cc1[nH][nH]c(=O)c1C=NCc1ccc(Cl)cc1,nt,nt,-2.6,nt,-0.5
O=[N+]([O-])c1cccc(-c2ncc3ccccn23)c1,nt,45.5,-5.5,nt,-0.6
C=CCn1c(SCC(=O)c2ccc(OC)cc2)nnc1-c1cc2cccc(OC)c2o1,-35.4,4.5,-1.4,-8.5,10.6*
COc1ccc(CNC(=O)CN(c2ccc(OC)cc2)S(=O)(=O)c2c(C)nn(C)c2C)cc1,1.8,-38.9,4.2,2.0,1.9
COc1cc(OC)nc(NC(=O)CS(=O)(=O)c2ccccc2)n1,55.5*,45.2,-1.9,nt,-1.0
CCNc1nc(OC)nc(SCC(=O)Nc2ccccc2)n1,nt,nt,0.5,nt,2.5
CC(=O)Nc1ccc(NC(=O)C(Cc2ccccc2)NC(=O)C2CCCCC2)cc1 (stereo not given),-32.5,64.3*,2.3,-3.4,2.0
Cn1c(COc2ccccc2)nnc1SCC(=O)Nc1ccc(S(N)(=O)=O)cc1,-29.6,-19.4,-2.8,-4.8,2.4
CCOC(=O)c1nn(-c2ccc(OCC)cc2)c2nc(-c3cccc(OC)c3)c(C#N)c(=O)n12,-7.0,35.7,2.2,2.8,9.7*
S=C(NCc1ccc2c(c1)OCO2)NC1CC1,nt,nt,2.7,nt,0.1
SMILES,Yeast growth inh,INS promoter inh,Efa HMGR inh,Yeast life ext,RAM inhibit
CC(=O)c1ccc(N=Cc2c(O)n(-c3cc(Cl)ccc3N3CCOCC3)c(=O)c3ccccc23)cc1,-27.7,45.7,-5.8,-2.6,8.6*
Cn1c(=O)c2nc(NCc3ccccc3)cnc2n(C)c1=O,13.4,nt,-0.3,-12.3,0.9
CCC(=NCc1ccc(Cl)c(Cl)c1)c1nc(-c2ccco2)oc1O,-43.2,-35.7,-0.8,-6.0,10.6*
Cc1ccc(/C=C/C(=O)c2ccc(C)cc2)cc1,-24.1,-366.7,-1.1,nt,1.6
O=C(NCc1ccccc1)C1=C[C@@H](c2ccccc2)C[C@@H](OCc2ccc(CO)cc2)O1,nt,nt,3.1,nt,7.6
CCn1ncc(Br)c1C(=O)Nc1cc(C(=O)OC)ccc1C(=O)OC,-39.5,nt,0.1,3.0,8.5*
CC(=O)Nc1ccc(-n2c(C)nc(=O)c(-c3ccccc3)c2C)cc1,-26.6,7.1,-1.7,-11.3,-0.3
Cc1ccc(SCCNC(=O)c2ccc(CN3CCOCC3)cc2)cc1,nt,55.0,-1.3,nt,0.2
COc1ccc(C)cc1NC(=O)C(NCC1CCCO1)c1ccccc1 (stereo not given),-21.1,0.0,-4.1,3.3,-0.5
CCOC(=O)CNC(=O)CNC(=O)c1ccc(OC)cc1,-12.8,24.2,-1.6,11.0,0.1
COC(=O)C1=C(C)N(Cc2ccco2)C(=O)/C1=C\c1ccc([N+](=O)[O-])cc1,nt,nt,10.1*,nt,10.0*
Cc1ccc(NC(=O)c2ccc(CSc3ccccn3)cc2)cc1,-26.7,0.0,0.8,-12.3,8.4*
O=C(CN(Cc1ccccc1)S(=O)(=O)c1ccc(S(=O)(=O)N2CCOCC2)cc1)Nc1ccccc1,-14.1,nt,-6.5,1.2,6.5
CCOC(=O)c1c(C)[nH]c(C(=O)C(C)Cl)c1C (stereo not given),nt,nt,9.8*,nt,0.0
CCCn1nnc(NC(=O)c2cccc(Cl)c2)n1,-38.9,32.4,2.3,-1.8,0.8
Cc1ccc(NC(=O)c2ccc(Cl)c(N3C(=O)C=CC3=O)c2)cc1,7.2,0.0,-5.4,-7.6,-0.2
COc1ccc(CN2CCN(C(=O)CC(C)C)CC2)c2ccccc12,11.3,75.3*,3.4,-4.6,0.3
COc1cc(OC)cc(C(=O)N2CCC(C(=O)Nc3ccc4c(c3)OCCO4)CC2)c1,-5.2,14.7,-6.4,-4.2,3.6
COCCNC(=S)N1CCC(NC(=O)c2ccco2)CC1,nt,nt,-0.6,nt,-0.6
CCN(CC)S(=O)(=O)c1cc(NC(=O)COC(=O)CCC(=O)c2ccc(F)cc2)ccc1C,-37.1,-13.3,2.3,1.3,9.5*
CCn1c(CN2CCN(c3cccc(C)c3C)CC2)n[nH]c1=S,-53.8,0.0,5.4,0.8,1.1
COc1oc(-c2ccc(Cl)cc2)nc1C(F)(F)F,-3.6,?,21.5*,nt,-0.8
COc1ccccc1NC(=O)c1ccc(COc2ccccc2OC)o1,-32.2,-33.3,-1.8,-25.4,5.4
COC(=O)c1ccc(-c2nc3ccccc3[nH]2)cc1,-58.2,64.3*,-4.0,-3.7,3.4
O=C1NCCCC1C(=O)Nc1ccccc1C(F)(F)F (stereo not given),-34.2,13.5,+,-15.2,-0.3
SMILES,Yeast growth inh,INS promoter inh,Efa HMGR inh,Yeast life ext,RAM inhibit
CCc1cccc(C)c1NC(=O)C1CN(S(=O)(=O)c2ccccc2)CCN1S(=O)(=O)c1ccccc1 (stereo not given),-6.9,-7.7,1.6,8.2,2.5
Cc1ccc(C2(C)NC(=O)N(CC(=O)Nc3c(C)n(C)n(-c4ccccc4)c3=O)C2=O)cc1 (stereo not given),-29.8,nt,12.6*,2.7,-0.8
O=C(NCC1CCCO1)C(c1cccs1)N(Cc1cccs1)C(=O)Cn1nnc(-c2cccs2)n1 (stereo not given),-24.8,-100.0,16.4*,nt,3.8
COc1ccc(Cl)cc1-c1nc(-c2ccc(NC(=O)c3ccncc3)cc2)no1,nt,-29.0,nt,nt,nt
O=C(c1cc(-c2ccco2)nc2ccccc12)N1CCN(c2ccc(F)cc2)CC1,-1.8,24.1,-3.6,-0.2,0.1
O=C(COc1ccccc1)N/N=C/c1ccc(O[C@@H]2O[C@H](CO)[C@@H](O)[C@H](O)[C@H]2O)cc1,-34.0,-3.7,-5.6,3.4,3.1

# Bioassay records (PubChem BioAssay)
